This is an account of results in ChEMBL document CHEMBL3425469, “Discovery of imidazo[2,1-b]thiazole HCV NS4B inhibitors exhibiting synergistic effect with other direct-acting antiviral agents” (J Med Chem, 2015).

What is called CC50 is the concentration giving 50% cytotoxicity. Broadly, the pEC50 is −log10 of the EC50, conventionally taken in molar units. Higher therefore signals a low EC50.

For series [1], the system named is Hepatitis C virus. Nature of the series: Antiviral activity against Hepatitis C virus genotype 1b Con 1 infected in human HuH7 cells at 20 nM after 72 hrs by luciferase assay in presence of 10 uM clemizole. Format: functional, Hepacivirus hominis, Huh-7. In short, it runs like this:
(§1)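 Stable Con1 GT1b bicistronic luciferase replicon in Huh-7 cells, 8000 cells/well. Test compound and a marketed DAA or clemizole added alone or together at varied concentrations, 0.5% DMSO final. 72 h at 37°C, then luciferase read with Bright-Glo. Inhibition expressed as % of untreated control, with cytotoxicity run in parallel. CI and DRI derived by the Chou–Talalay median-effect method.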

For series [2], the system named is Hepatitis C virus. Nature of the series: Antiviral activity against Hepatitis C virus genotype 1b Con 1 infected in human HuH7 cells at 80 nM after 72 hrs by luciferase assay in presence of 20 uM clemizole. The class given is functional, Hepacivirus hominis, Huh-7. The method in brief: (§2)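 Huh-7 cells stably carrying a GT1b Con1 bicistronic luciferase replicon, seeded at 8000 cells/well. The test compound and the partner DAA are dosed orthogonally at various concentrations, final 0.5% DMSO, then incubated 72 h at 37°C. Bright-Glo luciferase read-out gives replicon inhibition as % of untreated control. Cytotoxicity is checked in parallel by CellTiter-Fluor. CI and DRI are derived by the Chou–Talalay median-effect method.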

In series [3] the test system is Hepatitis C virus. Nature of the series: Antiviral activity against Hepatitis C virus genotype 1b Con 1 infected in human HuH7 cells at 40 nM after 72 hrs by luciferase assay in presence of 0.04 nM daclatasvir. The class given is functional, Hepacivirus hominis, Huh-7. In short, it runs like this:
as §2

For series [4], the system named is Hepatitis C virus. Put plainly: Antiviral activity against Hepatitis C virus genotype 1b Con 1 infected in human HuH7 cells at 160 nM after 72 hrs by luciferase assay in presence of 60 nM sofobuvir. Format: functional, Hepacivirus hominis, Huh-7. In short, it runs like this:
as §1

The subject of series [5] is Hepatitis C virus. Put plainly: Antiviral activity against Hepatitis C virus genotype 1b Con 1 infected in human HuH7 cells at 5 nM after 72 hrs by luciferase assay in presence of 60 nM sofobuvir. The class given is functional, Hepacivirus hominis, Huh-7. In short, it runs like this: as §2
The subject of series [6] is Hepatitis C virus. Nature of the series: Antiviral activity against Hepatitis C virus genotype 1b Con 1 infected in human HuH7 cells at 10 nM after 72 hrs by luciferase assay in presence of 5 uM clemizole. Format: functional, Hepacivirus hominis, Huh-7. The method in brief:
as §1

The subject of series [7] is Hepatitis C virus. Nature of the series: Antiviral activity against Hepatitis C virus genotype 1b Con 1 infected in human HuH7 cells at 160 nM after 72 hrs by luciferase assay in presence of 0.08 nM daclatasvir. The class given is functional, Hepacivirus hominis, Huh-7. The method in brief: as §1
Series [8] relates to Hepatitis C virus. Nature of the series: Antiviral activity against Hepatitis C virus genotype 1b Con 1 infected in human HuH7 cells at 40 nM after 72 hrs by luciferase assay in presence of 3 nM simeprevir. Format: functional, Hepacivirus hominis, Huh-7. In short, it runs like this:
as §2

In series [9] the test system is Hepatitis C virus. Put plainly: Antiviral activity against Hepatitis C virus genotype 1b Con 1 infected in human HuH7 cells at 160 nM after 72 hrs by luciferase assay in presence of 30 nM sofobuvir. The class given is functional, Hepacivirus hominis, Huh-7. In short, it runs like this:
as §1

In series [10] the test system is Hepatitis C virus. Nature of the series: Antiviral activity against Hepatitis C virus genotype 1b Con 1 infected in human HuH7 cells at 40 nM after 72 hrs by luciferase assay in presence of 15 uM clemizole. The class given is functional, Hepacivirus hominis, Huh-7. The method in brief:
as §2

The subject of series [11] is Hepatitis C virus. Put plainly: Antiviral activity against Hepatitis C virus genotype 1b Con 1 infected in human HuH7 cells at 2.5 nM after 72 hrs by luciferase assay in presence of 0.02 nM daclatasvir. Format: functional, Hepacivirus hominis, Huh-7. In short, it runs like this: as §1
Series [12] in a line: Cytotoxicity against human HuH7 cells assessed as cell proliferation by cell titer assay. Format: cell-based, Huh-7. The method in brief: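 Huh-7 cells carrying GT1b Con1 bicistronic replicon seeded at 8000 cells/well; compound added at 0.5% DMSO final, 37°C for 72 h. Proliferation read with CellTiter-Fluor reagent per manufacturer; CC50 fitted from concentration-response, average of at least two independent determinations.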

Series [13] relates to Hepatitis C virus. Nature of the series: Antiviral activity against Hepatitis C virus genotype 1b Con 1 infected in human HuH7 cells at 80 nM after 72 hrs by luciferase assay in presence of 17.5 uM clemizole. Format: functional, Hepacivirus hominis, Huh-7. In short, it runs like this:
as §2

Series [14] concerns Hepatitis C virus. Put plainly: Antiviral activity against Hepatitis C virus genotype 1b Con 1 infected in human HuH7 cells at 160 nM after 72 hrs by luciferase assay in presence of 12 nM simeprevir. Format: functional, Hepacivirus hominis, Huh-7. In short, it runs like this:
as §1

For series [15], the system named is Hepatitis C virus. Put plainly: Antiviral activity against Hepatitis C virus genotype 1b Con 1 infected in human HuH7 cells at 10 nM after 72 hrs by luciferase assay in presence of 6 nM simeprevir. The class given is functional, Hepacivirus hominis, Huh-7. The method in brief:
as §1

In series [16] the test system is Hepatitis C virus. Nature of the series: Antiviral activity against Hepatitis C virus genotype 1b harboring H94R mutation transfected in human HuH7 cells after 72 hrs by luciferase assay. Conditions: Huh-7, 72 h. Format: functional, cell-based, Hepacivirus hominis. The method in brief:
(§3)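 Huh-7 cells were transiently electroporated with genotype 1b replicon RNA carrying the specified mutation and plated at 10000 cells/well. Compounds were added at 0.5% DMSO final for 72 h at 37°C. Read-out was Bright-Glo luciferase. EC50 is the mean of two independent runs within 2-fold of each other. A reference drug EC50 was measured alongside each mutant replicon to validate it.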

The test system of series [17] is Hepatitis C virus. Put plainly: Antiviral activity against Hepatitis C virus genotype 1b harboring F98C mutation transfected in human HuH7 cells after 72 hrs by luciferase assay. Format: functional, cell-based, Hepacivirus hominis. Conditions: Huh-7, 72 h. The method in brief:
as §3

Series [18] concerns Hepatitis C virus. Nature of the series: Antiviral activity against Hepatitis C virus genotype 1b Con 1 infected in human HuH7 cells at 10 nM after 72 hrs by luciferase assay in presence of 120 nM sofobuvir. The class given is functional, Hepacivirus hominis, Huh-7. The method in brief:
as §1

Series [19] relates to Hepatitis C virus. Put plainly: Antiviral activity against Hepatitis C virus genotype 1b Con 1 infected in human HuH7 cells at 20 nM after 72 hrs by luciferase assay in presence of 60 nM sofobuvir. Format: functional, Hepacivirus hominis, Huh-7. The method in brief: as §2
In series [20] the test system is Hepatitis C virus. Nature of the series: Antiviral activity against Hepatitis C virus genotype 1b Con 1 infected in human HuH7 cells at 20 nM after 72 hrs by luciferase assay in presence of 30 nM sofobuvir. The class given is functional, Hepacivirus hominis, Huh-7. In short, it runs like this: as §2
Series [21] has as its system Hepatitis C virus. Nature of the series: Antiviral activity against Hepatitis C virus genotype 1b Con 1 infected in human HuH7 cells at 20 nM after 72 hrs by luciferase assay in presence of 0.02 nM daclatasvir. Format: functional, Hepacivirus hominis, Huh-7. In short, it runs like this: as §1
Series [22] has as its system Hepatitis C virus. Nature of the series: Antiviral activity against Hepatitis C virus genotype 1b Con 1 infected in human HuH7 cells at 160 nM after 72 hrs by luciferase assay in presence of 10 uM clemizole. The class given is functional, Hepacivirus hominis, Huh-7. The method in brief:
as §1

Series [23] deals with Hepatitis C virus. Nature of the series: Antiviral activity against Hepatitis C virus genotype 1b Con 1 infected in human HuH7 cells at 20 nM after 72 hrs by luciferase assay in presence of 5 uM clemizole. The class given is functional, Hepacivirus hominis, Huh-7. In short, it runs like this: as §2
Series [24] concerns Hepatitis C virus. Put plainly: Antiviral activity against Hepatitis C virus genotype 1b Con 1 infected in human HuH7 cells at 5 nM after 72 hrs by luciferase assay in presence of 240 nM sofobuvir. The class given is functional, Hepacivirus hominis, Huh-7. The method in brief: as §2

pEC50: −log10 of the molar value. A value given as a limit tells only on which side of the number the result lay.

Take `O=C(c1nc2scc(C3CC3)n2c1Cl)N1CCN(C2CCCC2)C(=O)C1`: the CI with Hepatitis C virus [1] worked out at 0.61; in the series on Hepatitis C virus [2], 1.41; in the series with Hepatitis C virus [3] it was 0.54; with Hepatitis C virus [4], 0.58; in the series with Hepatitis C virus [5], 0.85; in the series with Hepatitis C virus [6] it was 0.82. Also, the CI in the series with Hepatitis C virus [7] is 0.42; in the series on Hepatitis C virus [8], 0.74; in the series on Hepatitis C virus [9], 0.89; in the series with Hepatitis C virus [10], 0.94; with Hepatitis C virus [11] it was 1.2; in the series on Hepatitis C virus [13], 1.11. Moreover, the CI in the series with Hepatitis C virus [14] worked out at 0.47; with Hepatitis C virus [15] it was 0.54; in the series on Hepatitis C virus [18] it was 0.7; with Hepatitis C virus [19], 0.78; with Hepatitis C virus [20] it was 0.83; in the series on Hepatitis C virus [21] it was 0.98. Further, the CI in the series with Hepatitis C virus [22] worked out at 1.09; with Hepatitis C virus [23] it was 0.94; in the series with Hepatitis C virus [24], 0.74. For the same compound, the CC50 in [12] was over 10 µM. The pEC50 with Hepatitis C virus [16] was 5.40; with Hepatitis C virus [17] it was 4.57.
